Screening results as filed in PubChem.
The list is not random: actives were taken first. Their share in the collection is about 2.6%.
NR1D1 modulator = modulates human Rev-erb alpha binding to DNA | Rev-erbα–FITC-DNA binding, fluorescence polarization, 90 min | P20393 | activity, % at 10 µM | hit rate 0.79% among 370,000;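 active = activity above about 14%, limit read from the data; passing the limit was not always enough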
Target sequence (P20393 whole entry, looked up): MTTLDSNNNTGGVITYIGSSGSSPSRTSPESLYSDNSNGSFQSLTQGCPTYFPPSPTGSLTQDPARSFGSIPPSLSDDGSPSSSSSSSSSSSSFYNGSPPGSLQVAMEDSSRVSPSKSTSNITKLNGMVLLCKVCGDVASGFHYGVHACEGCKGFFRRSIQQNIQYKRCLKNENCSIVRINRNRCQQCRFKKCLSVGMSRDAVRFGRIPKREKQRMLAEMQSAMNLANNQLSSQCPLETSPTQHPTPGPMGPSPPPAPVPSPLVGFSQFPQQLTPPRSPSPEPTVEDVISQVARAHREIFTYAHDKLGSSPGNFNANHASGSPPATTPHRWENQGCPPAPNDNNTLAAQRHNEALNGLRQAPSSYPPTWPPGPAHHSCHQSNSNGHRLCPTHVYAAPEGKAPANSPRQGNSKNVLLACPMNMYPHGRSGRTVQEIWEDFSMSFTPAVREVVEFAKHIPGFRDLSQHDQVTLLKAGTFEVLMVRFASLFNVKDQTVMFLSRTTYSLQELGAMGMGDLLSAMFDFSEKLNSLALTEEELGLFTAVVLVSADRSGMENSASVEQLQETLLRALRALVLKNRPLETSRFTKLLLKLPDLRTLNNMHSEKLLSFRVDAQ
NR2E3 ag-1 = human photoreceptor-specific nuclear receptor agonism; hit rate 0.35% among 360,000; AID 602229; Q9Y5X4; CHO-S Gal4-NCOR/VP16-NR2E3 two-hybrid, luciferase; inhibition of corepressor binding, % at 3.98 µM;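 active = inhibition above the mean of all tested compounds plus 3 SD, cut at about 70% in these data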;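 note: higher means lower luciferase signal from less NR2E3 corepressor binding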
NR2E3 ag-2 = NR2E3 (human) agonism; inhibition of corepressor binding, % at 4.78 µM; hit rate 0.12% among 320,000; Q9Y5X4; GST-NR2E3/biotin-RetCOR TR-FRET, 1536-well; AID 2300;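 active = percent inhibition above the cutoff of mean plus 3 SD of all tested compounds, set per screening campaign, cut at about 20% in these data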
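Assay system: NR2E3–RetCOR corepressor complex. Quantity: 1.35 nM GST-NR2E3. Buffer or medium: pH 7.5 Tris-based buffer. Reagent: biotinylated RetCOR corepressor at 7 nM final. Schedule: 5 h at 4 °C. Detection: TR-FRET, emission read at 617 and 671 nm. Replicates: one well per compound, singlicate testing.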
rCAG binder = r(CAG) repeat RNA binding. TO-PRO-1 dye displacement fluorescence. inhibition, % at 3 µM. hit rate 1.3% among 370,000. AID 651821;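 active = inhibition above the plate cutoff, the mean of all test compounds on that plate plus 3 SD, cut at about 35% in these data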;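 note: higher means more dye released from RNA so lower well fluorescence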
PG9 binder = PG9 antibody binding by small molecule; TR-FRET gp120-PG9 antibody binding; inhibition, % at 6.7 µM; hit rate 0.43% among 360,000; in the data active = inhibition above about 8.5%
NR2E3 ag conf = NR2E3 agonism confirmed in two-hybrid assay; CHO-S mammalian two-hybrid NR2E3-NCOR, luciferase luminescence; shares compounds with NR2E3 ag-1; inhibition, % at 3.98 µM; AID 624378; hit rate 51% among 2,300;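 active = average inhibition above a cutoff equal to the mean inhibition of all tested compounds plus one SD, cut at about 70% in these data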
VP16 counter = counter-screen for NR2E3 agonists: GAL4-VP16 reporter inhibitors; inhibition, % at 3.98 µM; hit rate 29% among 2,300; shares compounds with NR2E3 ag-1; AID 624379; CHO-S GAL4-VP16 luciferase reporter, luminescence;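 active = mean inhibition above a cutoff equal to the average over all tested compounds plus one standard deviation, cut at about 70% in these data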;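 note: luciferase from a UAS reporter driven by GAL4-VP16 transactivation; higher means less reporter light so more repression of VP16 activity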
A number is an active result; n = inactive; x = no result given.

SMILES | NR1D1 modulator | NR2E3 ag-1 | NR2E3 ag-2 | rCAG binder | PG9 binder | NR2E3 ag conf | VP16 counter
O=C(NC1CCCC1)C(c1ccco1)N1CCC(O)(c2ccc(Cl)cc2)CC1 (stereo not given) | n | x | x | n | n | x | x
Cc1ccc2sc(N3CCN(C(=O)c4ccc([N+](=O)[O-])o4)CC3)nc2c1C | n | n | n | n | n | x | x
O=C(Sc1cccc2cccnc12)c1ccccc1Br | n | 100.2 | n | n | n | n | n
COC(=O)c1c(C)oc2ccc(N(C(=O)c3ccncc3)S(=O)(=O)c3ccc(C)cc3)cc12 | x | 85 | n | x | x | 95 | 83
COC(=O)c1c(C)oc2ccc(N(C(=O)c3ccncc3)S(=O)(=O)c3ccc4ccccc4c3)cc12 | n | 89 | n | n | n | 97 | 87
COc1cnc(-c2ccccn2)nc1Sc1ccccc1 | n | 94.3 | n | n | n | n | n
Nc1nonc1C(=O)NCCNCc1cc(Br)ccc1OCc1ccc(F)cc1 | n | n | n | n | n | n | n
O=C(NC(=S)N1CCN(c2c(Cl)cccc2[N+](=O)[O-])CC1)c1cccs1 | n | n | n | n | n | n | n
Cc1nnsc1C(=O)NC1CCCc2c1cnn2-c1ccc(F)cc1F (stereo not given) | n | 96 | n | n | n | 71 | n
O=C(O)c1cnn(-c2nc(-c3ccc(F)cc3)cs2)c1C(F)(F)F | n | n | n | n | n | x | x
COc1ccc(Sc2nc(-c3ccccn3)ncc2OC)cc1 | n | 91.6 | n | n | n | n | n
COc1cc(/C=N/Nc2nc(Nc3ccc(C)cc3)nc(-n3nc(C)cc3C)n2)cc(OC)c1OC | n | n | n | n | n | n | n
COc1ccc(NC(=O)Cn2cc(C(C)=O)c3ccccc32)cc1 | n | n | n | n | n | n | n
COc1ccc([C@@]23Oc4cc(OC)cc(OC)c4[C@]2(O)[C@H](O)[C@H](C(=O)N(C)C)[C@H]3c2ccccc2)cc1 | n | 101 | x | n | n | 98 | 96
Cn1c(N)c(C(=O)c2ccc(Cl)cc2)c(=O)n(C)c1=O | n | n | n | n | n | x | x
COC(=O)c1cc(=O)nc(NN=C(C)C)s1 | n | x | x | n | n | x | x
O=C(O)C1CCCCC1C(=O)Nc1ccc(S(=O)(=O)N2CCOCC2)cc1 (stereo not given) | n | n | x | n | n | x | x
CNC(=O)C1(C)CCN1C(=O)c1ccccc1CCc1ccccc1 (stereo not given) | n | n | x | n | n | x | x
CC1CCN(C(=O)c2ncn3c2C(=O)N[C@H](C)C3)CC1 | n | x | x | n | n | x | x
C=CCN1C[C@@H](COCc2ccccc2)OCCS1(=O)=O | n | x | x | n | n | x | x
COc1cccc(/C=C2\SC(=S)N(CCCC(=O)Nc3cccc(C(=O)O)c3)C2=O)c1 | x | n | x | x | x | n | n
CC(=O)Nc1cccc2cc(O)ccc12 | n | n | x | n | n | x | x
CCN(CC(=O)NCc1cccs1)C(=O)c1ccc(-c2cccc(C(F)(F)F)c2)o1 | n | n | n | n | n | n | n
CC(C)c1cccc(-c2csc(C(C)(O)c3ccncc3)n2)c1 (stereo not given) | n | 85 | x | n | n | 93 | 80
O=C(CC(Nc1ccc(Cl)cc1Cl)C(=O)O)c1ccccc1 (stereo not given) | n | n | n | n | n | n | n
SMILES | NR1D1 modulator | NR2E3 ag-1 | NR2E3 ag-2 | rCAG binder | PG9 binder | NR2E3 ag conf | VP16 counter
CCOc1cc(-c2noc(CCC(=O)NCC3CCCO3)n2)ccc1OC (stereo not given) | n | n | n | n | n | x | x
COC(=O)c1c(C)oc2ccc(N(C(=O)Oc3ccccc3)S(=O)(=O)c3ccc(Cl)c([N+](=O)[O-])c3)cc12 | x | n | n | x | x | x | x
Cc1c(CN(C)C(=O)c2sc3cc(Cl)ccc3c2Cl)cnn1C | n | n | n | n | n | 72.4 | n
C[C@H](CO)N1C[C@H](C)[C@@H](CN(C)C(=O)Nc2ccc(C(F)(F)F)cc2)OCc2cn(nn2)CCCC1=O | n | x | x | n | n | x | x
COc1cnc(-c2ccccn2)nc1Sc1ccc(F)cc1 | n | n | n | n | n | n | n
CCCCCCCCCC(=O)OC1(c2ccc(Cl)cc2)CCN(CCCC(=O)c2ccc(F)cc2)CC1 | n | x | x | x | x | x | x
CCc1nnc(NC(=O)Cc2ccc(OC)cc2)s1 | n | n | n | n | n | x | x
CCCCCNC(=O)C(c1ccc(OC)cc1)n1c(=O)c(-c2ccco2)nc2ccccc21 (stereo not given) | n | x | x | n | n | x | x
N#Cc1c(SCC(N)=O)nc2c(c1-c1ccc(O)cc1)CCCC2 | n | n | n | n | n | x | x
Cc1ccccc1Oc1ncnc2oc(-c3ccccc3)cc12 | n | n | n | n | n | x | x
Cc1ccc(S(=O)(=O)Nc2ccccc2C=NNC(=O)c2ccncc2)cc1 | n | n | x | n | n | x | x
Cc1c(Cl)ccc2sc(N3CCN(C(=O)C4=COCCO4)CC3)nc12 | n | 79 | n | n | n | 90 | n
Cc1cc(OCc2cc(C(=O)N3CCC(Oc4cccnc4)CC3)no2)cc(C)c1Cl | n | 93.7 | n | n | n | 93.5 | 74.5
CCc1nc2ccc(C(=O)N(C)C(C)C)cn2c1N(CC)Cc1cccc(Br)c1 | n | 72.2 | x | n | n | n | n
O=S(=O)(NC1CCCC1)c1ccc(S(=O)(=O)N2CCc3ccccc32)cc1 | n | n | n | n | n | 79.1 | n
Cc1cc(O)cc(=O)n1-c1cc(F)c(F)c(F)c1 | n | x | x | n | n | x | x
CN(CC(=O)Nc1cccc(F)c1)C(=O)c1ccc(N2CCCCCC2)c([N+](=O)[O-])c1 | n | n | n | n | n | x | x
Cc1ccc(-c2cnc(C(O)c3ccc(Cl)c(F)c3)[nH]2)cc1 (stereo not given) | x | n | x | x | x | n | n
COc1ccccc1C(=O)Nc1nc2ccccc2[nH]1 | n | 82 | n | n | n | 77 | n
Cc1csc(NC(=O)c2cccs2)n1 | n | n | n | n | n | x | x
